Measurements as given in ChEMBL document CHEMBL1138023, “Macrocyclic ketone analogues of halichondrin B” (Bioorg Med Chem Lett, 2004).

Legend:
[1] = tested on: P388; assay: Fold resistance calculated as the inhibition concentration ratio between retrovirally transformed murine P388/VMDRC.04 and parental P388 cells; format: functional
How it was run: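 Readout of P-glycoprotein (PgP) susceptibility: IC50 in the retrovirally transformed P388/VMDRC.04 line divided by IC50 in parental P388 cells, giving fold resistance.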

[2] = In vitro reversibility ratio in U937 cells; format: functional, U-937
How it was run: (§1)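 Human histiocytic lymphoma U937 cells, read by flow cytometry. Scores whether a complete mitotic block is maintained 10 h after drug washout.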

[3] = tested on: U-937; assay: In vitro inhibitory concentration required to inhibit the growth of U937 cells was determined at 0 hr by mitotic block reversibility assay; format: functional; settings: Homo sapiens, U-937, 0 h
[4] = tested on: DLD-1; assay: In vitro inhibitory concentration required to inhibit the growth of DLD-1 cells under continuous exposure conditions for 3-4 days; format: functional, cell-based; settings: Homo sapiens
How it was run: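 Human colon cancer DLD-1 cells grown under continuous drug exposure for 3–4 days. Growth inhibition measured and IC50 reported ± SEM, n = number of experiments.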

[5] = tested on: U-937; assay: In vitro inhibitory concentration required to inhibit the growth of U937 cells was determined at 10 hr by mitotic block reversibility assay; format: functional; settings: Homo sapiens, U-937, 10 h; how it was run: as §1

| SMILES | FR [1] | Reversibility ratio [2] | IC99 [3] | IC50 [4] | IC99 [5] |
| --- | --- | --- | --- | --- | --- |
| C=C1C[C@@H]2CC[C@@]34C[C@@H]5O[C@@H]6C(O[C@H]7CC[C@H](CC(=O)C[C@@H]8[C@@H](OC)[C@@H](C[C@H](O)CN9CCOCC9)O[C@H]8C[C@H]8O[C@@H](CC[C@@H]1O2)C[C@@H](C)C8=C)O[C@@H]7[C@@H]6O3)[C@H]5O4 | 4.7 | 7 | 0.003 µM | 0.43 nM | 0.02 µM |
| C=C1C[C@@H]2CC[C@@]34C[C@@H]5O[C@@H]6C(O[C@H]7CC[C@H](CC(=O)C[C@@H]8[C@@H](OC)[C@@H](C[C@H](O)CN(C)C)O[C@H]8C[C@H]8O[C@@H](CC[C@@H]1O2)C[C@@H](C)C8=C)O[C@@H]7[C@@H]6O3)[C@H]5O4 | 22 | 10 | 0.001 µM | 1.2 nM | 0.01 µM |
| C=C1C[C@@H]2CC[C@@]34C[C@@H]5O[C@@H]6C(O[C@H]7CC[C@H](CC(=O)C[C@@H]8[C@@H](OC)[C@@H](C[C@H](O)CN9CCCCC9)O[C@H]8C[C@H]8O[C@@H](CC[C@@H]1O2)C[C@@H](C)C8=C)O[C@@H]7[C@@H]6O3)[C@H]5O4 | 17 | 10 | 0.001 µM | 0.47 nM | 0.01 µM |
| C=C1C[C@@H]2CC[C@@]34C[C@@H]5O[C@@H]6C(O[C@H]7CC[C@H](CC(=O)C[C@@H]8[C@@H](OC)[C@@H](C[C@H](O)CNC(=O)C(=O)c9ccccc9)O[C@H]8C[C@H]8O[C@@H](CC[C@@H]1O2)C[C@@H](C)C8=C)O[C@@H]7[C@@H]6O3)[C@H]5O4 | 3.6 | 3 | 0.003 µM | 0.87 nM | 0.01 µM |
| C=C1C[C@@H]2CC[C@@]34C[C@@H]5O[C@@H]6C(O[C@H]7CC[C@H](CC(=O)C[C@@H]8[C@@H](OC)[C@@H](C[C@H](O)CNC(=O)c9ccc(Cl)cc9)O[C@H]8C[C@H]8O[C@@H](CC[C@@H]1O2)C[C@@H](C)C8=C)O[C@@H]7[C@@H]6O3)[C@H]5O4 | 5.9 | 7 | 0.003 µM | 0.69 nM | 0.02 µM |
| C=C1C[C@@H]2CC[C@@]34C[C@@H]5O[C@@H]6C(O[C@H]7CC[C@H](CC(=O)C[C@@H]8[C@@H](OC)[C@@H](C[C@H](O)CNC(=O)c9cc(OC)c(OC)c(OC)c9)O[C@H]8C[C@H]8O[C@@H](CC[C@@H]1O2)C[C@@H](C)C8=C)O[C@@H]7[C@@H]6O3)[C@H]5O4 | 20 | 5 | 0.002 µM | 0.72 nM | 0.01 µM |
